Activity calls are given as the source filed them. The calls are words filed in the database; no cut-off is given here.
Tests used:
PC-3 = assay: Antiproliferative activity against human PC3 cells assessed as inhibition of cell proliferation after 3 days in presence of DHT by WST8 assay; format: functional, cell-based
In short: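 PC-3 cells kept in RPMI-1640 with 10% FBS, then diluted to 20,000 cells/mL in RPMI-1640 with 10% charcoal-stripped FBS. Seeded and held 24 h, then given serial dilutions of compound or DMSO with 1 nM DHT for 3 days. WST-8 added for 2 h, absorbance at 450 nm. Viability normalized to vehicle-treated cells as 1.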

[1] = target: T1, Androgen receptor (Mus musculus) (UniProt P19091); assay: Antagonist activity at AR in mouse SC3 cells assessed as inhibition of DHT-induced cell proliferation at 10 uM after 3 days by CCK8 assay relative to control; format: cell-based
T1 sequence (whole entry): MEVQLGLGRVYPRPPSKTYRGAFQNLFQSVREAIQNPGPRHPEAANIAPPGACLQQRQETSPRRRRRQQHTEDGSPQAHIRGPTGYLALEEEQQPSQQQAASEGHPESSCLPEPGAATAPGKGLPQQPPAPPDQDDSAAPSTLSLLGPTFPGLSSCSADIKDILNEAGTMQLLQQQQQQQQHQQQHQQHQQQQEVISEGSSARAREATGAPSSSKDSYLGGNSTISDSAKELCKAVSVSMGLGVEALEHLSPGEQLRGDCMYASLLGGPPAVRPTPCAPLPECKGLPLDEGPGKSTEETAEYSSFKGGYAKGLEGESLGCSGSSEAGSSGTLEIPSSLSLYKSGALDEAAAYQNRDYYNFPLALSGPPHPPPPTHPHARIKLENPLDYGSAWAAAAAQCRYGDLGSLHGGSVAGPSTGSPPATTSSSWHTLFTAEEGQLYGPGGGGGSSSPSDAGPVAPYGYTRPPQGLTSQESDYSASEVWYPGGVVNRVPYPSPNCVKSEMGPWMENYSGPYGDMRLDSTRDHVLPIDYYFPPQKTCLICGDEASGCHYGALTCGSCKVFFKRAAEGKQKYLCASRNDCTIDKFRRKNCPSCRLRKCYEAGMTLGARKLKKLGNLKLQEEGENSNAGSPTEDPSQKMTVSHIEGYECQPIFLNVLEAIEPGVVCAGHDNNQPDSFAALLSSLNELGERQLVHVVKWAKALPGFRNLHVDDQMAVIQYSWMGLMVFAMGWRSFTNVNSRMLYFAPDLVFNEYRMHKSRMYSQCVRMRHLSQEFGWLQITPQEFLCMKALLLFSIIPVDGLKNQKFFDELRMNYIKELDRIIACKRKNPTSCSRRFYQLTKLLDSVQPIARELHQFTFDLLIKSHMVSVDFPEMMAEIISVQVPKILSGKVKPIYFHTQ
In short: (§1)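 SC-3 cells diluted to 20,000 cells/mL in MEM α with 2% charcoal-stripped FBS, seeded and held 24 h, then given compound or DMSO with 1 nM DHT for 3 days at 37°C, 5% CO2. Read-out: WST-8 (CCK-8) for 2 h, absorbance at 450 nm. Compounds screened first at 10 µM. IC50 measured over 0.01–10 µM when inhibition exceeded 50%, taken as the level halving DHT-induced growth versus control. Triplicate or more.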

[2] = target: T1, Androgen receptor (Mus musculus); assay: Agonist activity at AR in mouse SC3 cells assessed as effect on cell proliferation after 3 days by CCK8 assay; format: cell-based
In short: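 SC-3 cells diluted to 20,000 cells/mL in MEM α with 2% charcoal-stripped FBS, seeded and held 24 h, then given serial dilutions of compound alone (DMSO as dilution control). Incubated 3 days at 37°C, 5% CO2. WST-8 (Cell Counting Kit-8) added for 2 h, absorbance read at 450 nm.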

[3] = target: T1, Androgen receptor (Mus musculus); assay: Antagonist activity at AR in mouse SC3 cells assessed as inhibition of DHT-induced cell proliferation up to 10 uM after 3 days by CCK8 assay; format: cell-based; in short: as §1
[4] = Antagonist activity at AR in mouse SC3 cells assessed as inhibition of DHT-induced cell proliferation after 3 days by CCK8 assay

Row | SMILES | inhibition (PC-3) | inhibition [1] [%] | Activity [2] | inhibition [3] | IC50 [4] [nM]
1 | COc1cccc(C(=O)Nc2ccc(Oc3ccc(O)cc3)c(F)c2F)c1 | Dose-dependent effect | > 50 | inactive |  | 
2 | COc1cccc(C(=O)Nc2ccc(Oc3ccc(O)cc3)c(Br)c2)c1 |  | > 50 | inactive |  | 
3 | COc1cccc(C(=O)Nc2ccc(Oc3ccc(O)cc3)cc2OC)c1 |  | > 50 | inactive |  | 
4 | COc1cccc(C(=O)Nc2cc(F)c(Oc3ccc(O)cc3)c(F)c2)c1 | Dose-dependent effect | > 50 | inactive |  | 
5 | COc1ccc(C(=O)Nc2ccc(C)c(Oc3ccc(O)cc3)c2)cc1 |  |  | inactive |  | 
6 | COc1ccc(C(=O)N(C)c2cccc(Oc3ccc(O)cc3)c2)cc1 |  |  | inactive | inactive | 
7 | CN(C)c1ccccc1C(=O)Nc1cccc(Oc2ccc(O)cc2)c1 |  | > 50 | inactive |  | 
8 | CN(C)c1cccc(C(=O)Nc2ccc(Oc3cccc(O)c3)cc2)c1 |  |  | inactive | inactive | 
9 | COc1cccc(C(=O)Nc2ccc(Oc3ccc(O)cc3)c(C#N)c2)c1 |  |  | inactive | inactive | 
10 | COc1cccc(C(=O)N(C)c2ccc(Oc3ccc(O)cc3)c(C)c2)c1 |  | > 50 | inactive |  | 
11 | COc1ccc(C(=O)Nc2cccc(Oc3ccc(O)cc3)c2)cc1 |  |  | inactive |  | 
12 | COc1cccc(C(=O)Nc2cccc(Oc3cccc(O)c3)c2)c1 |  |  | inactive |  | 
13 | COc1ccccc1C(=O)Nc1cccc(Oc2ccc(O)cc2)c1 |  |  | inactive |  | 
14 | COc1cccc(C(=O)Nc2ccc(Oc3ccc(O)cc3)cc2C)c1 |  | > 50 | inactive |  | 
15 | CN(C)c1cccc(C(=O)Nc2cccc(Oc3ccc(O)cc3)c2)c1 |  |  | inactive | inactive | 
16 | CN(C)c1cccc(C(=O)Nc2cccc(Oc3cccc(O)c3)c2)c1 |  |  | inactive |  | 
17 | COc1ccccc1C(=O)Nc1ccc(Oc2cccc(O)c2)cc1 |  |  | inactive | inactive | 
18 | COc1cccc(C(=O)Nc2ccc(Oc3ccc(O)cc3)c(F)c2)c1 | Dose-dependent effect | > 50 | inactive |  | 
19 | COc1cccc(C(=O)Nc2ccc(Oc3ccc(O)cc3)c(Cl)c2)c1 | Dose-dependent effect | > 50 | inactive |  | 
20 | CN(C)c1ccccc1C(=O)Nc1cccc(Oc2cccc(O)c2)c1 |  |  | inactive | inactive | 

Row | SMILES | inhibition (PC-3) | inhibition [1] [%] | Activity [2] | inhibition [3] | IC50 [4] [nM]
21 | COc1ccc(C(=O)Nc2cc(Oc3ccc(O)cc3)ccc2C)cc1 |  |  | inactive |  | 
22 | COc1cccc(C(=O)Nc2cc(Cl)c(Oc3ccc(O)cc3)c(Cl)c2)c1 | Dose-dependent effect | > 50 | inactive |  | 
23 | CN(C)c1ccc(C(=O)Nc2ccc(Oc3cccc(O)c3)cc2)cc1 |  | > 50 | inactive |  | 
24 | COc1cccc(C(=O)Nc2ccc(Oc3ccc(O)cc3)c(C(F)(F)F)c2)c1 |  | > 50 | inactive |  | 
25 | COc1cccc(C(=O)N(C)c2cccc(Oc3ccc(O)cc3)c2)c1 |  |  | inactive | inactive | 
26 | COc1ccc(C(=O)Nc2cccc(Oc3cccc(O)c3)c2)cc1 |  |  | inactive |  | 
27 | COc1cccc(C(=O)Nc2cccc(Oc3ccc(O)cc3)c2)c1 |  |  | inactive | inactive | 
28 | COc1cccc(C(=O)Nc2ccc(Oc3ccc(O)cc3)cc2F)c1 | Dose-dependent effect | > 50 | inactive |  | 
29 | CN(C)c1ccc(C(=O)Nc2cccc(Oc3ccc(O)cc3)c2)cc1 |  | > 50 | inactive |  | 
30 | C[C@](O)(CS(=O)(=O)c1ccc(F)cc1)C(=O)Nc1ccc(C#N)c(C(F)(F)F)c1 | inactive |  |  |  | 
31 | COc1ccccc1C(=O)Nc1ccc(C)c(Oc2ccc(O)cc2)c1 |  | > 50 | inactive |  | 
32 | COc1ccc(C(=O)Nc2cccc(Oc3ccc(O)cc3)c2C)cc1 |  |  | inactive |  | 
33 | COc1ccc(C(=O)Nc2ccc(Oc3cccc(O)c3)cc2)cc1 |  |  | inactive | inactive | 
34 | COc1cccc(C(=O)Nc2ccc(Oc3cccc(O)c3)cc2)c1 |  |  | inactive |  | 
35 | CN(C)c1ccccc1C(=O)Nc1ccc(Oc2cccc(O)c2)cc1 |  |  | inactive | inactive | 
36 | COc1ccccc1C(=O)Nc1cccc(Oc2cccc(O)c2)c1 |  |  | inactive | inactive | 
37 | COc1cccc(C(=O)Nc2ccc(Oc3ccc(O)cc3)cc2O)c1 |  |  | inactive | inactive | 
38 | COc1cccc(C(=O)Nc2ccc(Oc3ccc(O)cc3)cc2Cl)c1 |  | > 50 | inactive |  | 
39 | COc1cccc(C(=O)Nc2ccc(Oc3ccc(O)cc3)c(C)c2)c1 | Dose-dependent effect | > 50 |  |  | 750

Source: ChEMBL document CHEMBL4152364, “Structure-activity relationship of novel (benzoylaminophenoxy)phenol derivatives as anti-prostate cancer agents” (Bioorg Med Chem, 2018)
